Experimental data as given in article PMC13435124 (The FASEB Journal, 2026).
Structures can show the parent of a compound that is named as a salt.

Tested on: Nrf2 activation in KeratinoSens cells
Assay: KeratinoSens reporter gene assay
Assay type: cell-based
Settings: 6 h
How it was run: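 KeratinoSens ARE-luciferase cells (passage ≤22) plated at 1.0 × 10^4 per well in triplicate; after 24 h switched to DMEM with 1% FBS, no geneticin. Wortmannin 500 nM added 1 h before test compound at 250 μM; DMF 50 μM as positive control; DMSO ≤0.1%. After 6 h, Alamar Blue (4 h, 37°C), then luciferase read as fold over DMSO. Three independent experiments in triplicate.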

| SMILES | effect on Iso-induced Nrf2 activation (Wortmannin 500 nM added 1 h before Iso 250 μM) | Nrf2 activation (luciferase induction) (Iso 250 μM, DMF 50 μM) |
| --- | --- | --- |
| COC[C@H]1OC(=O)c2coc3c2[C@@]1(C)C1=C(C3=O)[C@@H]2CCC(=O)[C@@]2(C)C[C@H]1OC(C)=O [Wortmannin] | partially inhibited | – |
| COC(=O)/C=C/C(=O)OC [DMF, Dimethyl fumarate] | – | induced Nrf2 activation |
